This is an account of results in article PMC11401921 (Nature Communications, 2024).

The test system of one assay is seed germination. To be noted: cited from earlier work.
For assay [1], the system named is Arabidopsis WT (Col) seedlings. The assay can be described thus: GO analysis of DEGs. The format is in vivo, Arabidopsis thaliana. The following applies: unique DEGs. Put shortly: (§1)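 Ten-day-old WT Col seedlings were mock-treated or exposed to 50 μM ABA or test compound for 3 h, in biological duplicates. Total RNA was sequenced as 50 bp paired-end reads, about 20 million per sample. Reads were mapped to the Arabidopsis gene model and counted per gene, then tested for differential expression. DEGs were subjected to GO analysis.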

The target in assay [2] is T1, PYL1 (Arabidopsis thaliana, UniProt Q8VZS8).
T1 sequence (Q8VZS8 1-221): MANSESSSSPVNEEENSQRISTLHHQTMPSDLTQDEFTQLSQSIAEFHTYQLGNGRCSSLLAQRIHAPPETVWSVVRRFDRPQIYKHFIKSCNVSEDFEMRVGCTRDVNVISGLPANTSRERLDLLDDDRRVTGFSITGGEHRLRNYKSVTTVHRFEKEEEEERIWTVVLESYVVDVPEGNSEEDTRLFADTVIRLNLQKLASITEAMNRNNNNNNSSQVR
The assay is described as follows: ITC binding to PYL1. Put shortly: (§2)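 Full-length N-terminal His6-tagged receptor was expressed in E. coli BL21(DE3) and purified by Ni-NTA, ion exchange and gel filtration, with the tag removed. ITC ran at 25 °C in 25 mM HEPES, 100 mM NaCl, pH 7.5, using degassed ligand dissolved in the same buffer. Final protein was 50–100 μM and ligand 500–1000 μM.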

For assay [3], the target named is T1, PYL1. To be noted: PYL1, literature value; cited from earlier work.
The subject of assay [4] is Arabidopsis thaliana seeds (WT Col-0 and mutants). The assay is described as follows: Seed germination assay. Format: in vivo. The following applies: ABA 1 µM. An outline of the steps: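 WT Col-0 and mutant seeds (pyr1/pyl1/pyl2/pyl4, pyl3/pyl7/pyl9/pyl11/pyl12, PYL4 overexpression) were stratified for 4 days. They were sown on half-strength MS agar with 1% sucrose containing 0.05% DMSO, 1 µM ABA, 1 µM test compound, or both. Each treatment used 40 seeds per plate on three plates, at 22 °C under long days. Seeds were scored daily as germinated when green cotyledons appeared.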

Another assay addresses T2, PYR1 (Arabidopsis thaliana, UniProt O49686).
T2 sequence (O49686 1-191): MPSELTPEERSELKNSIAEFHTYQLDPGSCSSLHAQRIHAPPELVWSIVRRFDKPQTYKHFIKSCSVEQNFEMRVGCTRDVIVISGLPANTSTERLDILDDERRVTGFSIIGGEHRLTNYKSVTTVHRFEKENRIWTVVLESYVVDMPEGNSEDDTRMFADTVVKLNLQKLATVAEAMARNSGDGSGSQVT
The assay is described as follows: ITC binding to PYR1. To be noted: PYR1 wild type. Put shortly:
as §2

Assay [5] deals with Arabidopsis WT (Col) seedlings. The assay is described as follows: RNA-Seq transcriptome analysis. The format is in vivo, Arabidopsis thaliana. The following applies: ten-day-old plants, 50 μM, 3 h. Put shortly:
as §1

The subject of assay [6] is HAB1 with PYR1, PYL1, PYL2, PYL3, PYL5, PYL6 and PYL10. The assay is described as follows: Phosphatase assay, HAB1 with all seven tested PYLs. Format: biochemical, Arabidopsis thaliana. The following applies: 5 μM ABA. Put shortly: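 Recombinant His-tagged HAB1 phosphatase activity was measured with a Ser/Thr phosphatase assay system. Receptor:HAB1 was 0.4:0.4 μM (1:1) for PYR1, PYL1, PYL2 and PYL3, and 0.8:0.4 μM (2:1) for PYL5, PYL6 and PYL10. Mixtures were incubated with 5 μM ABA, 50 μM test compound, or both. Three biological replicates were run.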

Another assay deals with T3, PYR1 dimer (Arabidopsis thaliana, UniProt O49686).
T3 sequence (O49686 1-191): T2 sequence (O49686 1-191)
The assay is described as follows: SEC-MALLS protein oligomeric state. The following applies: 1 mM chemical(s), PYR1 80 μM. Put shortly: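 Size exclusion used a Superdex S200 column in 20 mM Tris pH 7.5, 150 mM NaCl, 1 mM β-mercaptoethanol, at 20 °C and 0.5 ml/min. The equilibration buffer held 1 mM ABA, 1 mM test compound, or both. Receptor was injected at 80 μM. Weight-averaged molar mass was calculated from on-line MALLS with a 690 nm laser.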

Read-outs that look alike come from different tables or passages of the source.

For the compound `N#Cc1c(C2CC2)cc(CC(=O)NC2(C(=O)O)CCCCC2)cc1C1CC1` [opabactin], the “activity in inhibiting seed germination relative to ABA” value in the assay on seed germination is reported as ~ 10 fold.

In the case of `CC1=CC(=O)CC(C)(C)[C@@]1(O)/C=C/C(C)=C\C(=O)O` [ABA, Abscisic acid], the “number of genes involved in seed germination induced (GO:0009845)” value in assay [1] was 28. The Kd on PYL1 [2] was 23.5 µM; on PYL1 [3] it was about 50 µM; on PYR1 it was 22 µM. For the same compound, the germination rate entry in assay [4] (4OE seeds), in assay [4] (3791112 seeds) and in [4] (WT seeds) was “lower than 30%” in each case. For the same compound, the germination phenotype entry in [4] (1124 (pyr1/pyl1/pyl2/pyl4) seeds) is on record as “ABA insensitive phenotype”. In addition, the “number of genes specifically responsive” value in [5] came to 2602. For the same compound, the “number of differentially expressed genes (DEGs) induced” value in [5] (relative to DMSO) came out at 3366. In assay [6], the “inhibition of HAB1 activity” value is at least 70%. Also, the “elution volume of PYR1” value on PYR1 dimer was in the range of 16.02 to 17.05 mL. Further, the “molecular mass of PYR1” value at PYR1 dimer (dimer theoretical 43 kDa) is recorded as 22 ± 2 kDa.
